{
  "source": "ChEMBL document CHEMBL4513216",
  "about": "“Probing the Open Global Health Chemical Diversity Library for Multistage-Active Starting Points for Next-Generation Antimalarials” (ACS Infect Dis, 2020)",
  "data": [
    {"experiment": "Toxicity liver stage against HepG2, at 10uM", "assay_type": "cell-based", "design": "test concentration 10 uM, cell line HepG2-A16-CD81EGFP", "conditions": "human, HepG2-A16-CD81EGFP cells; read-out: INHIBITION", "method_in_brief": "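Uninfected HepG2-A16-CD81EGFP cells, 3 × 10^3 per well, 1536-well, plated on prespotted compound at 10 μM final, parasite-free screening media added to match infected plates; puromycin 10 μM positive, DMSO 0.5% negative; run in parallel with 48 h PbLuc assay at 37 °C, 5% CO2; viability by CellTiter-Glo luminescence, normalized to controls.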", "units": {"cytotoxicity at 10 µM": "%"}, "values": [
      {"smiles": "CC(=O)N1C[C@@H](F)[C@@H](OCc2nc3cc(C)c(C)cc3[nH]2)C1", "cytotoxicity at 10 µM": 1.77},
      {"smiles": "COCCOc1ncccc1-c1noc([C@@H]2CCCN2C2CCC2)n1", "cytotoxicity at 10 µM": -7.68},
      {"smiles": "COc1ccc(CN2C[C@H](O)C[C@H]2c2nc(-c3ccccc3)no2)cc1", "cytotoxicity at 10 µM": 0.223},
      {"smiles": "CCn1cnc2c(cnn2-c2cccc(C)c2C)c1=O", "cytotoxicity at 10 µM": -17.9},
      {"smiles": "CCOCc1nn(C)c2c1CN(C(=O)c1ccno1)CC2", "cytotoxicity at 10 µM": 8.61},
      {"smiles": "COCCNC(=O)Cn1c(-c2cccc(F)c2)nc(C)c(CCO)c1=O", "cytotoxicity at 10 µM": -2.37},
      {"smiles": "CC(=O)Nc1nc(-c2ccc(C)c(C)c2)c[nH]1", "cytotoxicity at 10 µM": -19.3},
      {"smiles": "O=c1cc(-c2ccc(F)cc2)nc2n1CCCCC2", "cytotoxicity at 10 µM": -1.91},
      {"smiles": "Cn1ccc2c(C(=O)N3CCC(C(N)=O)CC3)cccc21", "cytotoxicity at 10 µM": 2.92},
      {"smiles": "Cc1cnc2n(c1=O)CC(C(=O)Nc1cccc3cccnc13)CS2", "note": "(stereo not drawn)", "cytotoxicity at 10 µM": -19.6},
      {"smiles": "CC(C)NC(=O)c1ccc2c(c1)nc1n2CCN(c2ccccc2)C1", "cytotoxicity at 10 µM": -3.99},
      {"smiles": "CCn1nnc2c1C(COC)CN(C(=O)Cc1cccs1)C2", "note": "(stereo not drawn)", "cytotoxicity at 10 µM": -15.5},
      {"smiles": "Cc1noc([C@H]2CC[C@@H]3[C@@H](CCN3S(C)(=O)=O)O2)n1", "cytotoxicity at 10 µM": -19.3},
      {"smiles": "CC(C(=O)O)n1nc(C(F)(F)F)c(Cl)c1C1CC1", "note": "(stereo not drawn)", "cytotoxicity at 10 µM": 2.01},
      {"smiles": "CC1(C(=O)N2CCOCC2)CN(CC2CCOCC2)CCO1", "note": "(stereo not drawn)", "cytotoxicity at 10 µM": 4.14},
      {"smiles": "Cc1cc2ccncc2n1CC1(O)CCN(C(=O)c2ccncc2)CC1", "cytotoxicity at 10 µM": 7.53},
      {"smiles": "CN1C[C@@H](C(=O)NCC(F)(F)F)[C@@]2(CCc3ccccc3C(=O)N2)C1", "cytotoxicity at 10 µM": 6.22},
      {"smiles": "Cc1csc2c(C3CCCN(C(=O)Cn4cncn4)C3)nc(C)n12", "note": "(stereo not drawn)", "cytotoxicity at 10 µM": 5.27},
      {"smiles": "CCCn1nccc1-c1nccnc1CC1CCN(C(C)=O)C1", "note": "(stereo not drawn)", "cytotoxicity at 10 µM": 1.34},
      {"smiles": "CSCC[C@@H]1CN2CCC[C@H]2CN1Cc1coc2ccc(Cl)cc2c1=O", "cytotoxicity at 10 µM": 0.11},
      {"smiles": "c1ccc(CCN2CCC(OCC3CCCCO3)CC2)nc1", "note": "(stereo not drawn)", "cytotoxicity at 10 µM": -4.9},
      {"smiles": "COC(=O)CNC(=O)CCc1cc(Br)cs1", "cytotoxicity at 10 µM": 0.624},
      {"smiles": "CCCC(=O)NC1CCCN(c2nc3ccccc3cc2CO)C1", "note": "(stereo not drawn)", "cytotoxicity at 10 µM": -44.5},
      {"smiles": "CN(CC(=O)N1CCCC(n2ccnc2)C1)c1cnccn1", "note": "(stereo not drawn)", "cytotoxicity at 10 µM": 1.41},
      {"smiles": "Cc1ccc(N2CCCN(C(=O)CCCn3ccnc3C)CC2)nn1", "cytotoxicity at 10 µM": -3.83},
      {"smiles": "CCn1cnnc1CNC(=O)N(C)Cc1ccccc1OC", "cytotoxicity at 10 µM": -7.32},
      {"smiles": "O=C(NCC(=O)N1CCCC1Cc1cccc(F)c1)C1CCCC1", "note": "(stereo not drawn)", "cytotoxicity at 10 µM": -18},
      {"smiles": "Cn1cc(C(=O)NCCC(=O)N2CCCCC2)c(-c2cccnc2)n1", "cytotoxicity at 10 µM": -5.93},
      {"smiles": "CC(CS(C)(=O)=O)N(C(=O)Nc1ccc(F)cc1F)C1CC1", "note": "(stereo not drawn)", "cytotoxicity at 10 µM": 4.08},
      {"smiles": "CCOc1ncccc1NC(=O)c1ccc(C(C)=O)s1", "cytotoxicity at 10 µM": 2.99},
      {"smiles": "O=C(Nc1ccccc1OC1CCOC1)c1ccon1", "note": "(stereo not drawn)", "cytotoxicity at 10 µM": -0.238},
      {"smiles": "CC(O)CN1CCC(CN(C)CCC(=O)NC2CCCC2)CC1", "note": "(stereo not drawn)", "cytotoxicity at 10 µM": -0.663},
      {"smiles": "CC(=O)N(Cc1noc(C)n1)C1CCN(CC(=O)N(C)C2CC2)C1", "note": "(stereo not drawn)", "cytotoxicity at 10 µM": -4.69},
      {"smiles": "CC(C)c1nsc(N2CCOCC2)n1", "cytotoxicity at 10 µM": -11},
      {"smiles": "CCOCCN1CCN(c2ccc(CN(C)C)cn2)CC1", "cytotoxicity at 10 µM": -4.11},
      {"smiles": "Cc1cc(CN(C)C(=O)C2CC(c3cccc(F)c3)=NO2)no1", "note": "(stereo not drawn)", "cytotoxicity at 10 µM": 5.91},
      {"smiles": "Cc1nn(C)c2ncc(CN3CCN(c4ncccn4)CC3)cc12", "cytotoxicity at 10 µM": -0.234},
      {"smiles": "Nc1nccnc1C(=O)N1CCN(CCOc2ccccc2)CC1", "cytotoxicity at 10 µM": 12.8},
      {"smiles": "Clc1ccccc1-c1nnc(CSCCN2CCOCC2)o1", "cytotoxicity at 10 µM": 0.728},
      {"smiles": "CC(C)NC(=O)CN(C1CC1)C(C)C1CC1", "note": "(stereo not drawn)", "cytotoxicity at 10 µM": -1.6},
      {"smiles": "Cc1noc(CNc2c(N3CCCC3)cccc2N2CCCC2)n1", "cytotoxicity at 10 µM": 0.184},
      {"smiles": "CCCNC(=O)c1ccc(-c2ccco2)[nH]c1=O", "cytotoxicity at 10 µM": -5.68},
      {"smiles": "Cn1cc(CCCNC(=O)NC2CCN(c3ccccc3)C2=O)cn1", "note": "(stereo not drawn)", "cytotoxicity at 10 µM": 6.75},
      {"smiles": "O=C(Cc1cn2ccsc2n1)N(Cc1ccco1)CC1CCCO1", "note": "(stereo not drawn)", "cytotoxicity at 10 µM": 7.07},
      {"smiles": "COc1ccc(-c2nc(CNC(C)Cn3cccn3)cs2)cc1", "note": "(stereo not drawn)", "cytotoxicity at 10 µM": 4.27},
      {"smiles": "O=C(NCc1nc[nH]n1)c1cc(COc2cccc(F)c2)[nH]n1", "cytotoxicity at 10 µM": -4.99},
      {"smiles": "Cc1nc(C)c(-c2nnc(SCC(=O)O)n2C(C)c2ccccc2)o1", "note": "(stereo not drawn)", "cytotoxicity at 10 µM": 4.64},
      {"smiles": "c1ccc(N2CCCC(c3nc(-c4cccnn4)no3)C2)nc1", "note": "(stereo not drawn)", "cytotoxicity at 10 µM": -3.42},
      {"smiles": "Cc1nc(CCN)cc(N2CCC(O)(c3ccccc3)C2)n1", "note": "(stereo not drawn)", "cytotoxicity at 10 µM": 2.03},
      {"smiles": "CN1C(=O)C2(CCCN(C(=O)c3cccnc3O)C2)c2ccccc21", "note": "(stereo not drawn)", "cytotoxicity at 10 µM": -5.21},
      {"smiles": "CCCc1nncn1-c1cc(OC)ccc1OC", "cytotoxicity at 10 µM": 7.93},
      {"smiles": "CN(C)C(C(=O)N1CCN(S(N)(=O)=O)CC1)c1ccccc1F", "note": "(stereo not drawn)", "cytotoxicity at 10 µM": 0.199},
      {"smiles": "Cc1cc(C)n(CC2(CNC(=O)C(c3ccccc3C)N(C)C)CC2)n1", "note": "(stereo not drawn)", "cytotoxicity at 10 µM": 1.79},
      {"smiles": "O=C(CN1CCOC1=O)N1CCc2nnc(-c3ccccc3)n2CC1", "cytotoxicity at 10 µM": -16.2},
      {"smiles": "CCn1nc(NC(=O)Cn2ccc(C(C)=O)n2)c2ccccc21", "cytotoxicity at 10 µM": 12.8},
      {"smiles": "CN1CC2(CCN(C(=O)c3ccc4nccnc4c3)CC2)CC1=O", "cytotoxicity at 10 µM": -1.7},
      {"smiles": "CCc1ncc(C(=O)N2CCN(Cc3ncccc3C)CC2)cn1", "cytotoxicity at 10 µM": -4.68},
      {"smiles": "COc1cc(CN2CCN(CC3CC3)[C@@H]3CS(=O)(=O)C[C@@H]32)cc(OC)c1", "cytotoxicity at 10 µM": 1.41},
      {"smiles": "COc1nc2ccccc2cc1CN1CCC(CNS(C)(=O)=O)C1", "note": "(stereo not drawn)", "cytotoxicity at 10 µM": -2.7},
      {"smiles": "CS(=O)(=O)N(Cc1ccon1)c1ccc2c(c1)OCO2", "cytotoxicity at 10 µM": 1.06},
      {"smiles": "CCC(NS(C)(=O)=O)c1ccccc1C", "note": "(stereo not drawn)", "cytotoxicity at 10 µM": -43.2},
      {"smiles": "Cc1ccccc1CS(=O)(=O)NCCCN1CCCCC1", "cytotoxicity at 10 µM": 19.4},
      {"smiles": "Cc1nc(-c2ccccc2C)n(CC(=O)NC2CCCC2)n1", "cytotoxicity at 10 µM": 5.48},
      {"smiles": "COc1c(CNCc2ccc3c(c2)OCCO3)c(C(C)C)nn1C", "cytotoxicity at 10 µM": -3.42},
      {"smiles": "CCN(CC1CCOC1)C(=O)c1cc(F)ccc1N1CCN(C)CC1", "note": "(stereo not drawn)", "cytotoxicity at 10 µM": -7.68},
      {"smiles": "Cc1cccc(NS(=O)(=O)c2cc3c(c(C(=O)O)c2)OCCO3)c1", "cytotoxicity at 10 µM": -3.44},
      {"smiles": "CC(C)n1ncc2cc(NC(=O)N3CCC(C(N)=O)C3)cnc21", "note": "(stereo not drawn)", "cytotoxicity at 10 µM": -1.85},
      {"smiles": "O=C(CC1CCCO1)N1CCCN(c2cccnn2)CC1", "note": "(stereo not drawn)", "cytotoxicity at 10 µM": -7.72},
      {"smiles": "O=C(NCCn1ccnc1)N1CCCC1c1cccs1", "note": "(stereo not drawn)", "cytotoxicity at 10 µM": -7.51},
      {"smiles": "NC(=O)Cn1cc(NC(=O)N2CCN(c3ccc(F)cc3)CC2)cn1", "cytotoxicity at 10 µM": -12.9},
      {"smiles": "Cc1cc(CN2CCN(C(=O)NC(C)c3cccnc3)CC2)no1", "note": "(stereo not drawn)", "cytotoxicity at 10 µM": -11.8},
      {"smiles": "CCc1nc(C2CCCN2C(=O)c2cc3c(s2)CCC3)no1", "note": "(stereo not drawn)", "cytotoxicity at 10 µM": -5.86},
      {"smiles": "CCC(O)CN1CCN(C(=O)c2cccn2Cc2cccnc2)CC1", "note": "(stereo not drawn)", "cytotoxicity at 10 µM": -14.1},
      {"smiles": "O=C(NCCCn1nc2ccccn2c1=O)Nc1ccccc1Cl", "cytotoxicity at 10 µM": -22.3},
      {"smiles": "COc1ccc(C(=O)N2CCCCC2c2nccs2)c(OC)c1", "note": "(stereo not drawn)", "cytotoxicity at 10 µM": -10.7},
      {"smiles": "CC(C)Oc1ncccc1CNC(=O)c1cnccn1", "cytotoxicity at 10 µM": -10.2},
      {"smiles": "Cn1cc(CN2CCc3c(COCC4CC4)cncc3C2)cn1", "cytotoxicity at 10 µM": -6.33},
      {"smiles": "Cn1cc(CN2CCc3onc(COc4cccnc4)c3C2)cn1", "cytotoxicity at 10 µM": 4.78},
      {"smiles": "CN1CC(=O)N(c2cnn(C)c2)CC12CCN(Cc1cccs1)C2", "note": "(stereo not drawn)", "cytotoxicity at 10 µM": 3.48},
      {"smiles": "CC(C)N1CCO[C@H]2CN(C(=O)Cc3ccsc3)C[C@H]21", "cytotoxicity at 10 µM": 11.4},
      {"smiles": "O=C(NC[C@]12COC[C@H]1CN(Cc1nccs1)C2)c1ccsc1", "cytotoxicity at 10 µM": 4.09},
      {"smiles": "CC(C)N1CCC2(CC1)CC(NCc1ccccn1)c1ccccc1O2", "note": "(stereo not drawn)", "cytotoxicity at 10 µM": 0.806},
      {"smiles": "O=C(Nc1ccccc1)[C@H]1C[C@H]2CN(C(=O)Nc3ccccc3)C[C@@H]1O2", "cytotoxicity at 10 µM": 2.4}
    ]}
  ]
}
